Data as given in publication PMC6218153 (Journal of Alzheimer's Disease Reports, 2018).
Where no end group is shown, it is not given here.

Test: PK study in plasma and CSF after single IV, SC or IN dose
Assay type: in vivo, rat
How it was run: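 Cannulated rats (jugular vein, intracisternal; n = 6/route) received a single dose in PBS: IV or SC ~11 mg/kg over 1 min, or IN ~5.5 mg/kg, 10 μL per nostril at 6-min intervals over 18 min. K2EDTA plasma was taken pre-dose to 165 min and CSF pre-dose to 150/180 min. LC/MS/MS (ESI+, 1007.55 > 876.35) with noncompartmental PK; CL = Dose/AUC. CSF ratio = dose-normalised CSF AUC relative to IV.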

[1] = rat, in vivo, 5.5 mg/kg, IN 5.5 mg/kg, CSF
[2] = rat, in vivo, inhaled or intranasal, 5.5 mg/kg, IN 5.5 mg/kg, plasma
[3] = rat, in vivo, sc, 11 mg/kg, SC 11 mg/kg, CSF
[4] = rat, in vivo, sc, 11 mg/kg, SC 11 mg/kg, plasma

**Q.** With DEEEDEEL [P8, DEEEDEEL] as the sequence, how does the “P8 concentration in plasma” value (IV 11.0 mg/kg single dose, 110 min, Rat 3) read?
**A.** Its value is 39.8 ng/mL.

**Q.** And the “P8 concentration in plasma” value (IV 11.0 mg/kg single dose, 130 min, Rat 1)?
**A.** The value was 42.0 ng/mL.

**Q.** What about the “P8 concentration in plasma” value (IV 11.0 mg/kg single dose, 130 min, Rat 2) of the same sequence?
**A.** The value was 18.3 ng/mL.

**Q.** And the “P8 concentration in plasma” value (IV 11.0 mg/kg single dose, 130 min, Rat 3)?
**A.** Its value is 20.7 ng/mL.

**Q.** What about the “P8 concentration in CSF” value (IV 11.0 mg/kg single dose, 150 min, Rat 1) of the same sequence?
**A.** The value was 4.88 ng/mL.

**Q.** What about the “P8 concentration in CSF” value (IV 11.0 mg/kg single dose, 150 min, Rat 2) of the same sequence?
**A.** Its value is 4.30 ng/mL.

**Q.** And the “P8 concentration in CSF” value (IV 11.0 mg/kg single dose, 150 min, Rat 3)?
**A.** Its value is 3.57 ng/mL.

**Q.** What about the “P8 concentration in plasma” value (IV 11.0 mg/kg single dose, 165 min, Rat 1) of the same sequence?
**A.** Its value is 18.9 ng/mL.

**Q.** And the “P8 concentration in plasma” value (IV 11.0 mg/kg single dose, 165 min, Rat 3)?
**A.** Its value is 9.72 ng/mL.

**Q.** And the “P8 concentration in CSF” value (IV 11.0 mg/kg single dose, 180 min, Rat 1)?
**A.** The value was 4.11 ng/mL.

**Q.** What about the “P8 concentration in CSF” value (IV 11.0 mg/kg single dose, 180 min, Rat 3) of the same sequence?
**A.** Its value is 1.06 ng/mL.

**Q.** And the “P8 concentration in CSF” value (SC 11.0 mg/kg single dose, 10 min, Rat 1)?
**A.** Its value is 7.06 ng/mL.

**Q.** What about the “P8 concentration in CSF” value (SC 11.0 mg/kg single dose, 10 min, Rat 2) of the same sequence?
**A.** The value was 22.6 ng/mL.

**Q.** What about the “P8 concentration in CSF” value (SC 11.0 mg/kg single dose, 10 min, Rat 3) of the same sequence?
**A.** Its value is 1.75 ng/mL.

**Q.** What about the “P8 concentration in CSF” value (SC 11.0 mg/kg single dose, 30 min, Rat 1) of the same sequence?
**A.** Its value is 25.2 ng/mL.

**Q.** What about the “P8 concentration in CSF” value (SC 11.0 mg/kg single dose, 30 min, Rat 2) of the same sequence?
**A.** Its value is 12.8 ng/mL.

**Q.** And the “P8 concentration in CSF” value (SC 11.0 mg/kg single dose, 30 min, Rat 3)?
**A.** The value was 8.03 ng/mL.

**Q.** What about the “P8 concentration in CSF” value (SC 11.0 mg/kg single dose, 60 min, Rat 1) of the same sequence?
**A.** Its value is 26.5 ng/mL.

**Q.** What about the “P8 concentration in CSF” value (SC 11.0 mg/kg single dose, 60 min, Rat 2) of the same sequence?
**A.** Its value is 17.1 ng/mL.

**Q.** And the “P8 concentration in CSF” value (SC 11.0 mg/kg single dose, 60 min, Rat 3)?
**A.** The value was 10.3 ng/mL.

**Q.** And the “P8 concentration in plasma” value (SC 11.0 mg/kg single dose, 70 min, Rat 2)?
**A.** Its value is 4,150 ng/mL.

**Q.** And the “P8 concentration in plasma” value (SC 11.0 mg/kg single dose, 70 min, Rat 3)?
**A.** The value was 1,220 ng/mL.

**Q.** What about the “P8 concentration in plasma” value (SC 11.0 mg/kg single dose, 90 min, Rat 1) of the same sequence?
**A.** The value was 2,600 ng/mL.

**Q.** And the “P8 concentration in plasma” value (SC 11.0 mg/kg single dose, 90 min, Rat 2)?
**A.** The value was 3,570 ng/mL.

**Q.** And the “P8 concentration in plasma” value (SC 11.0 mg/kg single dose, 90 min, Rat 3)?
**A.** The value was 908 ng/mL.

**Q.** What about the “P8 concentration in CSF” value (SC 11.0 mg/kg single dose, 100 min, Rat 1) of the same sequence?
**A.** Its value is 21.6 ng/mL.

**Q.** What about the “P8 concentration in CSF” value (SC 11.0 mg/kg single dose, 100 min, Rat 2) of the same sequence?
**A.** Its value is 16.3 ng/mL.

**Q.** What about the “P8 concentration in CSF” value (SC 11.0 mg/kg single dose, 100 min, Rat 3) of the same sequence?
**A.** The value was 8.31 ng/mL.

**Q.** What about the “P8 concentration in plasma” value (SC 11.0 mg/kg single dose, 110 min, Rat 1) of the same sequence?
**A.** The value was 2,120 ng/mL.

**Q.** And the “P8 concentration in plasma” value (SC 11.0 mg/kg single dose, 110 min, Rat 2)?
**A.** The value was 2,410 ng/mL.

**Q.** And the “P8 concentration in plasma” value (SC 11.0 mg/kg single dose, 110 min, Rat 3)?
**A.** Its value is 804 ng/mL.

**Q.** And the “P8 concentration in plasma” value (SC 11.0 mg/kg single dose, 130 min, Rat 1)?
**A.** Its value is 1,870 ng/mL.

**Q.** And the “P8 concentration in plasma” value (SC 11.0 mg/kg single dose, 130 min, Rat 2)?
**A.** The value was 3,030 ng/mL.

**Q.** What about the “P8 concentration in plasma” value (SC 11.0 mg/kg single dose, 130 min, Rat 3) of the same sequence?
**A.** Its value is 619 ng/mL.

**Q.** And the “P8 concentration in CSF” value (SC 11.0 mg/kg single dose, 150 min, Rat 1)?
**A.** Its value is 11.8 ng/mL.

**Q.** And the “P8 concentration in CSF” value (SC 11.0 mg/kg single dose, 150 min, Rat 2)?
**A.** Its value is 10.7 ng/mL.

**Q.** What about the “P8 concentration in CSF” value (SC 11.0 mg/kg single dose, 150 min, Rat 3) of the same sequence?
**A.** Its value is 5.71 ng/mL.

**Q.** What about the “P8 concentration in plasma” value (SC 11.0 mg/kg single dose, 165 min, Rat 1) of the same sequence?
**A.** Its value is 1,010 ng/mL.

**Q.** And the “P8 concentration in plasma” value (SC 11.0 mg/kg single dose, 165 min, Rat 2)?
**A.** The value was 1,600 ng/mL.

**Q.** And the “P8 concentration in plasma” value (SC 11.0 mg/kg single dose, 165 min, Rat 3)?
**A.** The value was 356 ng/mL.

**Q.** What about the “mean plasma exposure, SC relative to IN, corrected for dose” value (rat) of the same sequence?
**A.** Its value is 25 fold.

**Q.** And the “percent of dose absorbed, SC relative to IN” value (rat)?
**A.** The value was 25 fold.

**Q.** And the “ratio or relative % F across the blood-brain barrier, % of the plasma concentrations” value (rat)?
**A.** Its value is under 1%.

**Q.** What about the “CSF Ratio (dose normalized CSF AUC of route / of IV dose)” value (rat, IN 5.5 mg/kg) of the same sequence?
**A.** Its value is 0.10±0.092.

**Q.** And the “Plasma: CSF Ratio (AUC)” value (rat, IN 5.5 mg/kg)?
**A.** Its value is 0.041±0.041.

**Q.** And the “Plasma: CSF Ratio (Cmax)” value (rat, IN 5.5 mg/kg)?
**A.** Its value is 0.064±0.093.

**Q.** And the Tmax (rat, IN 5.5 mg/kg, CSF)?
**A.** Its Tmax is 27 ± 29 min.

**Q.** What about the “CSF exposure as % of plasma exposure” value (rat, IV) of the same sequence?
**A.** The value was “about 0.5%”.

**Q.** What about the “Plasma: CSF Ratio (AUC)” value (rat, IV 11 mg/kg) of the same sequence?
**A.** Its value is 0.0052±0.0015.

**Q.** What about the “peak CSF Cmax” value (rat, IV 11 mg/kg, CSF, at the 10-min time point (first time point)) of the same sequence?
**A.** Its value is 65.6 ng/mL.

**Q.** And the t1/2 (rat, IV 11 mg/kg, plasma, terminal, 11 mg/kg)?
**A.** The t1/2 was 21.9 ± 8.18 min.

**Q.** And the “clearance as share of hepatic liver blood flow” value (rat, IV, based on a 70 mL/min/kg estimate)?
**A.** Its value is “about 25%”.

**Q.** And the “CSF exposure as % of plasma exposure” value (rat, SC)?
**A.** The value was “about 0.5%”.

**Q.** What about the “CSF Ratio (dose normalized CSF AUC of route / of IV dose)” value (rat, SC 11 mg/kg) of the same sequence?
**A.** Its value is 0.72±0.29.

**Q.** And the “Plasma: CSF Ratio (AUC)” value (rat, SC 11 mg/kg)?
**A.** The value was 0.0055±0.00054.

**Q.** And the “Plasma: CSF Ratio (Cmax)” value (rat, SC 11 mg/kg)?
**A.** The value was 0.0037±0.0005.

**Q.** And the AUC [1]?
**A.** The AUC was 5.5 ng·h/mL.

**Q.** What about the Cmax [1] of the same sequence?
**A.** Its Cmax is 12.4 ± 17.7 ng/mL.

**Q.** What about the Tmax (rat, in vivo, 5.5 mg/kg, Tmax, IN 5.5 mg/kg, CSF) of the same sequence?
**A.** Its Tmax is 26.7 min.

**Q.** What about the bioavailability (rat, in vivo, inhaled or intranasal, 5.5 mg/kg) of the same sequence?
**A.** Its bioavailability is 2.8 ± 0.88%.

**Q.** What about the AUC [2] of the same sequence?
**A.** Its AUC is 146 ng·h/mL.

**Q.** What about the Cmax [2] of the same sequence?
**A.** Its Cmax is 197 ± 62.7 ng/mL.

**Q.** What about the Tmax (rat, in vivo, inhaled or intranasal, 5.5 mg/kg, Tmax, IN 5.5 mg/kg, plasma) of the same sequence?
**A.** The Tmax was 5 min.

**Q.** And the Vd (rat, in vivo, iv, 11 mg/kg)?
**A.** Its Vd is 0.546 ± 0.306 L/kg.

**Q.** And the clearance (rat, in vivo, iv, 11 mg/kg)?
**A.** Its clearance is 17.6 ± 5.65 mL/min/kg.

**Q.** And the AUC (rat, in vivo, iv, 11 mg/kg, IV 11 mg/kg, CSF)?
**A.** Its AUC is 54.5 ng·h/mL.

**Q.** And the AUC (rat, in vivo, iv, 11 mg/kg, IV 11 mg/kg, plasma)?
**A.** The AUC was 11300 ng·h/mL.

**Q.** What about the half-life (rat, in vivo, iv, 11 mg/kg, t1/2, rat, IV 11 mg/kg, plasma, terminal) of the same sequence?
**A.** Its half-life is 22 ± 8.2 min.

**Q.** What about the bioavailability (rat, in vivo, sc, 11 mg/kg) of the same sequence?
**A.** The bioavailability was 65 ± 21%.

**Q.** And the AUC [3]?
**A.** The AUC was 39.7 ng·h/mL.

**Q.** What about the AUC [4] of the same sequence?
**A.** The AUC was 7380 ng·h/mL.

**Q.** And the Cmax [3]?
**A.** Its Cmax is 19.8 ± 8.46 ng/mL.

**Q.** What about the Cmax [4] of the same sequence?
**A.** Its Cmax is 5390 ng/mL.

**Q.** What about the Tmax (rat, in vivo, sc, 11 mg/kg, Tmax, SC 11 mg/kg, CSF) of the same sequence?
**A.** Its Tmax is 43 min.

**Q.** What about the Tmax (rat, in vivo, sc, 11 mg/kg, Tmax, SC 11 mg/kg, plasma) of the same sequence?
**A.** The Tmax was 25 min.
